The values that follow come from ChEMBL document CHEMBL1153494, “Design, synthesis, enzyme inhibition, and tumor cell growth inhibition of 2-anilinobenzamide derivatives as SIRT1 inhibitors” (Bioorg Med Chem, 2009).

Experiment [1] deals with Daudi. Kind of experiment: Growth inhibition of human Daudi cells after 24 hrs by alamar blue assay. Type of experiment: functional. To be noted: 72 h, in the assay text read “after 72 hrs” for “after 24 hrs”. An outline of the steps:
(§1)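 Cells came from ATCC and were grown with penicillin/streptomycin and FBS: HCT116 in McCoy's 5A, Daudi in RPMI. They were seeded at 5000 cells/well; after 24 h, compounds in medium were added at various concentrations for 72 h at 37 °C, 5% CO₂. AlamarBlue was then added for 3 h, fluorescence read (ex 530 / em 590 nm), and % cell growth calculated.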

Experiment [2] deals with T1, NAD-dependent protein deacetylase sirtuin-1 (Homo sapiens, UniProt Q96EB6).
T1 sequence (Q96EB6 whole entry): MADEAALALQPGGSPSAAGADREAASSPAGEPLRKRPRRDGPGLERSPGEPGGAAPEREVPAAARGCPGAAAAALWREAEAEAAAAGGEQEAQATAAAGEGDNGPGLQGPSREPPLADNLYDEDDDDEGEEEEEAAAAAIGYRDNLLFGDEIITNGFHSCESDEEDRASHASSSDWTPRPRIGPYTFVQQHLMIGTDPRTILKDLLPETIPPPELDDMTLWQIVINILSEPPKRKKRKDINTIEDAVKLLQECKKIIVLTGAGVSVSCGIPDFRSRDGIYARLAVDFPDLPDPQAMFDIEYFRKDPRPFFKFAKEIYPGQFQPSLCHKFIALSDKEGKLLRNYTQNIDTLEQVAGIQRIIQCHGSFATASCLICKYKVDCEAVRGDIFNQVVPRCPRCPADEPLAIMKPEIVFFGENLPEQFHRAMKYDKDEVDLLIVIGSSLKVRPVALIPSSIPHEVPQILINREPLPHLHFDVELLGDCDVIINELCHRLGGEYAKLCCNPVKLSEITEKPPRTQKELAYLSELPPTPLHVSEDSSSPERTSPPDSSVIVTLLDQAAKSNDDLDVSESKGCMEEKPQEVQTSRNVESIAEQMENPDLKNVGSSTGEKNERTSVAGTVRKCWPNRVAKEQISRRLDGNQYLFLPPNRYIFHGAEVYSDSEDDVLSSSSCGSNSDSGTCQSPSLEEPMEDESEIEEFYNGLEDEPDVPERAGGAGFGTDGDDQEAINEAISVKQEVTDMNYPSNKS
Nature of the experiment: Inhibition of human recombinant SIRT1 by fluorimetric analysis. An outline of the steps:
(§2)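 Recombinant human SIRT1 was incubated at 37 °C with Fluor de Lys-SIRT1 substrate, NAD⁺ and a range of sample concentrations. After 60 min the reaction was stopped with Fluor de Lys Developer II containing nicotinamide. Fluorescence (ex 360 nm / em 460 nm) was read 45 min later, and % inhibition was taken relative to control wells.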

Experiment [3] concerns HCT-116. Kind of experiment: Growth inhibition of human HCT116 cells after 24 hrs by alamar blue assay. Type of experiment: functional. To be noted: HCT-116, 72 h, in the assay text read “after 72 hrs” for “after 24 hrs”. An outline of the steps:
as §1

The subject of experiment [4] is HCT-116. Nature of the experiment: Growth inhibition of human HCT116 cells at 100 uM after 24 hrs by alamar blue assay. It is filed as functional. Particulars: HCT-116, 72 h, in the assay text read “after 72 hrs” for “after 24 hrs”. An outline of the steps: as §1
Experiment [5] concerns Daudi. Kind of experiment: Growth inhibition of human Daudi cells at 100 uM after 24 hrs by alamar blue assay. It is filed as functional. Particulars: 72 h, in the assay text read “after 72 hrs” for “after 24 hrs”. An outline of the steps:
as §1

The target of experiment [6] is T1, NAD-dependent protein deacetylase sirtuin-1. Kind of experiment: Inhibition of human recombinant SIRT1 at 300 uM by fluorimetric analysis. The method, boiled down:
as §2

pIC50: −log10 of the molar value. Some results are limits rather than exact numbers.

For the compound `NC(=O)c1ccccc1Nc1cccc(-c2ccccc2)c1`, the GI50 is 26 µM with Daudi [1] and 43 µM with HCT-116 [3]. Further, in experiment [2], the pIC50 was 4.28. Besides, the inhibition at 100 µM with HCT-116 [4] came to 126%; with Daudi [5], 108%.

Consider `NC(=O)c1ccccc1Nc1cccc(Oc2ccccc2)c1`, for which the GI50 was found to be 31 µM in the experiment on Daudi [1] and 50 µM in the experiment on HCT-116 [3]. Moreover, in experiment [2], the pIC50 is 4.24. Besides, the inhibition at 100 µM came out at 126% with HCT-116 [4] and 103% in the experiment with Daudi [5].

In the case of `NC(=O)c1ccccc1Nc1cccc(/C=C/C(=O)O)c1`, the GI50 with Daudi [1] and in the experiment with HCT-116 [3] was greater than 100 µM throughout. Besides, the pIC50 in experiment [2] was 4.24. Besides, the inhibition at 100 µM with HCT-116 [4] and in the experiment with Daudi [5] was 0% throughout.

On to `NC(=O)c1ccccc1Sc1ccccc1`, for which, in experiment [2], the pIC50 is 4.11.

As to `COC(=O)/C=C/c1cccc(Nc2ccccc2C(N)=O)c1`, the pIC50 in experiment [2] was 4.19.

As for `Cc1cccc(Nc2ccccc2C(N)=O)c1`, the pIC50 in experiment [2] was 4.17.

As to `NC(=O)c1ccccc1Nc1cccc(CO)c1`, the GI50 in the experiment with Daudi [1] and with HCT-116 [3] was greater than 100 µM in each case. Further, the pIC50 in experiment [2] was 4.22. Further, the results for the inhibition at 100 µM in the experiment with HCT-116 [4] and in the experiment on Daudi [5] were 4% and 0%, respectively.

For `NC(=O)c1ccccc1Nc1cccc(Sc2ccccc2)c1`, in experiment [2], the pIC50 was 4.05.

Regarding `NC(=O)c1ccccc1Nc1ccc(-c2ccccc2)cc1`, the “inhibition (INH)” value in experiment [6] amounted to 36%.

Take `NC(=O)c1ccccc1Nc1cccc(CCO)c1`: the GI50 in the experiment with Daudi [1] and in the experiment with HCT-116 [3] was greater than 100 µM in each case. For the same compound, the pIC50 in experiment [2] was 4.14. Further, the values for the inhibition at 100 µM with HCT-116 [4] and in the experiment on Daudi [5] were 12% and 6%, respectively.

Take `NC(=O)c1ccccc1Nc1ccccc1` [ANILINOBENZAMIDE]: the GI50 with Daudi [1] is 77 µM; in the experiment on HCT-116 [3], greater than 100 µM. The pIC50 in experiment [2] is 4.25. Moreover, the figures for the inhibition at 100 µM with HCT-116 [4] and in the experiment on Daudi [5] were 21% and 74%, respectively.
